{"data": "Measurements collected from several papers", "PIK3CA": "Phosphatidylinositol 4,5-bisphosphate 3-kinase catalytic subunit alpha isoform (PIK3CA, Homo sapiens, UniProt P42336)", "CYP1A1": "Cytochrome P450 1A1 (CYP1A1, Homo sapiens, UniProt P04798)", "PTK6": "Protein-tyrosine kinase 6 (PTK6, Homo sapiens, UniProt Q13882)", "CELA1": "Chymotrypsin-like elastase family member 1 (CELA1, Sus scrofa, UniProt P00772)", "PIKFYVE": "1-phosphatidylinositol 3-phosphate 5-kinase (PIKFYVE, Homo sapiens, UniProt Q9Y2I7)", "AVPR1A": "Vasopressin V1a receptor (AVPR1A, Homo sapiens, UniProt P37288)", "MAP2K1": "Dual specificity mitogen-activated protein kinase kinase 1 (MAP2K1, Homo sapiens, UniProt Q02750)", "PADI1": "Protein-arginine deiminase type-1 (PADI1, Homo sapiens, UniProt Q9ULC6)", "PDE9A": "High affinity cGMP-specific 3',5'-cyclic phosphodiesterase 9A (PDE9A, Homo sapiens, UniProt O76083)"}
{"SMILES": "O=[N+]([O-])c1ccc(N2CCN(S(=O)(=O)c3ccc(F)cc3)CC2)cc1NCc1cccnc1", "target": "ATP-sensitive inward rectifier potassium channel 1 (Homo sapiens, UniProt P48048)", "test": "ion flux, inhibitor", "IC50 [nM]": 1900}
{"SMILES": "Nc1ncc(-c2nc(N3CCOCC3)nc(N3C[C@H]4CC[C@@H](C3)O4)n2)c(C(F)F)n1", "target": "PIK3CA", "test": "ligand displacement, TR-FRET", "IC50 [nM]": 42.2}
{"SMILES": "O=C1NC(=S)S/C1=C\\c1cc([N+](=O)[O-])ccc1Cl", "target": "PIK3CA", "test": "enzyme activity, inhibitor, radiometric", "IC50 [nM]": 42000}
{"SMILES": "CC(=O)N1CCN(c2ccc(OCC3COC(Cn4ccnc4)(c4ccc(Cl)cc4Cl)O3)cc2)CC1 (stereo not shown)", "target": "CYP1A1", "test": "enzyme activity, inhibitor, fluorescence", "IC50 [nM]": 230}
{"SMILES": "C[C@H](CS)C(=O)N1CCC[C@H]1C(=O)O", "target": "Beta-lactamase L1 (Stenotrophomonas maltophilia, UniProt P52700)", "test": "enzyme activity, inhibitor", "IC50 [nM]": 73700}
{"SMILES": "O=C1NC(=S)S/C1=C\\c1csc2ccc(Cl)cc12", "target": "PIK3CA", "test": "enzyme activity, inhibitor, radiometric", "IC50 [nM]": 30000}
{"SMILES": "C[C@@H]1COCCN1c1nc(-c2cnc(N)nc2C(F)F)nc(N2CCOCC2)n1", "target": "PIK3CA", "test": "ligand displacement, TR-FRET", "IC50 [nM]": 26.1}
{"SMILES": "C=CC(=O)Nc1cc(Nc2nccc(Nc3cc(Cl)c(F)cc3C(C)(C)O)n2)c(OC)cc1N1CC[C@@H](N(C)C)C1", "target": "PTK6", "test": "enzyme activity, inhibitor", "conditions": "with preincubation", "IC50 [nM]": 529}
{"SMILES": "Cc1ccc(C(C)C)cc1NC(=O)COC(=O)/C=C/c1ccc(Cl)cc1", "target": "CELA1", "test": "enzyme activity, inhibitor, absorbance", "IC50 [nM]": 35800}
{"SMILES": "CCn1ncc2c1-c1cnc(N)c(c1)O[C@H](C)c1cc(F)ccc1-c1nn(C)nc1C2", "target": "PTK6", "test": "enzyme activity, inhibitor, radiometric", "IC50 [nM]": 184}
{"SMILES": "O=C1NC(=S)S/C1=C\\c1ccc(-c2ccccn2)cc1", "target": "PIK3CA", "test": "enzyme activity, inhibitor, radiometric", "IC50 [nM]": "> 100000"}
{"SMILES": "COC(C)(C)C#Cc1ccc2[nH]c3c(c2c1)-c1nc(N)ncc1CCC3", "target": "PIKFYVE", "test": "target engagement in cells, BRET", "IC50 [nM]": 314}
{"SMILES": "CC(C)C[C@H](NC(=O)[C@H](C)NC(=O)[C@H](CCCCN)NC(=O)[C@H](CCCCN)NC(=O)[C@@H](N)CCCCN)C(=O)N[C@@H](CC(N)=O)C(=O)N[C@@H](CCCNC(=N)N)C(=O)N[C@@H](CCC(N)=O)C(=O)N[C@@H](CC(C)C)C(=O)NCC(=O)N[C@H](C(=O)N[C@@H](C)C(=O)N[C@@H](C)C(N)=O)C(C)C", "target": "MAP kinase-activated protein kinase 2 (MAPKAPK2, Homo sapiens, UniProt P49137)", "test": "enzyme activity, inhibitor, radiometric", "IC50 [nM]": 31000}
{"SMILES": "CCn1c(-c2nc3ccc(C(=O)N4CCCC(N)C4)cc3n2C)cc2ccccc21 (stereo not shown)", "target": "AVPR1A", "test": "calcium signal, antagonist, fluorescence", "IC50 [nM]": "> 50100"}
{"SMILES": "CCCCN1/C(=C/C=C/c2sc3ccc(Br)cc3[n+]2CCCC)Sc2ccc(Br)cc21", "target": "Protein arginine N-methyltransferase 8 (PRMT8, Homo sapiens, UniProt Q9NR22)", "test": "enzyme activity, inhibitor, radiometric", "IC50 [nM]": 3530}
{"SMILES": "Cc1cnc(-c2ccc(-c3ccc(NC(=O)Nc4c(F)cc(F)cc4F)cc3F)c3c2C(=O)NC3)[nH]1", "target": "MAP2K1", "test": "enzyme activity, inhibitor", "IC50 [nM]": 42.6}
{"SMILES": "CCOC(F)(F)c1nnc2cnc(-c3cnc(OCC(F)(F)F)c(F)c3)cn12", "target": "Sodium channel protein type 2 subunit alpha (Scn2a, Rattus norvegicus, UniProt P04775)", "test": "ion current, inhibitor, patch clamp", "IC50 [nM]": 179}
{"SMILES": "C=C(C)CCOP(=O)(O)OP(=O)(O)OP(=O)(O)OC[C@H]1O[C@@H](n2cnc3c(N)ncnc32)[C@H](O)[C@@H]1O", "target": "Glycogen synthase kinase-3 beta (GSK3B, Homo sapiens, UniProt P49841)", "test": "enzyme activity, inhibitor, radiometric", "IC50 [nM]": 4300}
{"SMILES": "NC(=O)[C@H](CCCN=C(N)CF)NC(=O)c1ccccc1", "target": "PADI1", "test": "enzyme activity, inhibitor", "IC50 [nM]": 29500}
{"SMILES": "Cc1ccc(C(C)C)cc1NC(=O)COC(=O)c1cccc(O)c1", "target": "CELA1", "test": "enzyme activity, inhibitor, absorbance", "IC50 [nM]": 41900}
{"SMILES": "Nc1ncc2c(n1)-c1c([nH]c3ccc(C#CCCO)cc13)CCC2", "target": "PIKFYVE", "test": "target engagement in cells, BRET", "IC50 [nM]": 40}
{"SMILES": "C/C=C1\\NC(=O)[C@H](C)NC(=O)[C@@H](NC(=O)[C@H](Cc2ccc(O)cc2)NC(=O)[C@@H](NC(=O)/C(C)=C/C)C(C)C)[C@@H](C)OC(=O)[C@H](CCCc2ccc(O)cc2)NC(=O)[C@@H](CCC(=O)OC)NC1=O", "target": "CELA1", "test": "enzyme activity, inhibitor, absorbance", "IC50 [nM]": 2230}
{"SMILES": "NCCCC[C@H](NC(=O)[C@@H]1CCCN1C(=O)[C@@H]1CSSC[C@H](NC(=O)CNC(=O)CNC(=O)CN)C(=O)N[C@@H](Cc2ccc(O)cc2)C(=O)N[C@@H](Cc2ccccc2)C(=O)N[C@@H](CCC(N)=O)C(=O)N[C@@H](CC(N)=O)C(=O)N1)C(=O)NCC(N)=O", "target": "AVPR1A", "test": "ligand displacement, radioligand", "conditions": "cell membranes", "IC50 [nM]": 1700}
{"SMILES": "COc1cc(O)c(CC=C(C)C)c2c1C(=O)CC(c1ccc(O)cc1)O2 (stereo not shown)", "target": "CYP1A1", "test": "enzyme activity, inhibitor, fluorescence", "conditions": "15 min, pH 7.4", "IC50 [nM]": 1600}
{"SMILES": "NC(=O)c1ccc(Oc2ccc(C(N)=O)cc2)cc1", "target": "Protein mono-ADP-ribosyltransferase PARP11 (PARP11, Homo sapiens, UniProt Q9NR21)", "test": "enzyme activity, inhibitor", "IC50 [nM]": 930}
{"SMILES": "CCNC(=O)[C@H](CCCNC(=N)CF)NC(=O)c1ccccc1", "target": "PADI1", "test": "enzyme activity, inhibitor", "IC50 [nM]": 40000}
{"SMILES": "CNC(=O)c1cc2c(Oc3ccc(NC(=O)C4(C(=O)Nc5ccc(F)cc5)CC4)cc3)ccnc2cc1OC", "target": "Vascular endothelial growth factor receptor 2 (KDR, Homo sapiens, UniProt P35968)", "test": "enzyme activity, inhibitor, TR-FRET", "IC50 [nM]": 12.1}
{"SMILES": "CN1CCN(c2ccc(Nc3ncc4cc(C#N)c(=O)n(C5CCCC5)c4n3)cc2)CC1", "target": "Activin receptor type-1-like (ACVRL1, Homo sapiens, UniProt P37023)", "test": "enzyme activity, inhibitor", "IC50 [nM]": 449}
{"SMILES": "O=C1NC(=S)S/C1=C\\c1ccccc1[N+](=O)[O-]", "target": "PIK3CA", "test": "enzyme activity, inhibitor, radiometric", "IC50 [nM]": "> 100000"}
{"SMILES": "Cc1ccc(C(C)C)cc1NC(=O)COC(=O)/C=C/c1ccccc1O", "target": "CELA1", "test": "enzyme activity, inhibitor, absorbance", "IC50 [nM]": 13300}
{"SMILES": "CC(C)(C)n1nc(-c2cnc3cc(OC4CC4)ccc3c2)c(C(N)=O)c1N", "target": "MAP2K1", "test": "cell-free assay", "IC50 [nM]": 8230}
{"SMILES": "C[C@@H]1O[C@@H](O[C@H]2[C@H](Oc3c(-c4ccc(O)cc4)oc4cc(O)cc(O)c4c3=O)O[C@H](CO[C@@H]3O[C@H](CO)[C@@H](O)[C@H](O)[C@H]3O)[C@@H](O)[C@@H]2O)[C@H](O)[C@H](O)[C@H]1O", "target": "Prostaglandin G/H synthase 2 (PTGS2, Ovis aries, UniProt P79208)", "test": "enzyme activity, inhibitor, absorbance", "IC50 [nM]": 44000}
{"SMILES": "O=C1NC(=S)S/C1=C\\c1c[nH]c2ccccc12", "target": "PIK3CA", "test": "enzyme activity, inhibitor, radiometric", "IC50 [nM]": "> 100000"}
{"SMILES": "CC(C)(C#Cc1ccc2[nH]c3c(c2c1)-c1nc(N)ncc1CCC3)NS(C)(=O)=O", "target": "PIKFYVE", "test": "target engagement in cells, BRET", "IC50 [nM]": 1600}
{"SMILES": "CC(C)(C)c1c(O)ccc(/C=C2\\SC(=S)NC2=O)c1C(C)(C)C", "target": "PIK3CA", "test": "enzyme activity, inhibitor, radiometric", "IC50 [nM]": 30000}
{"SMILES": "COCC1CCCc2c1[nH]c(=O)c(C#N)c2-c1ccc(C)cc1 (stereo not shown)", "target": "PDE9A", "test": "enzyme activity, inhibitor, radiometric", "IC50 [nM]": 400}
{"SMILES": "O=C(O)CCc1ccc(O)c(CN(CCN(CC(=O)O)Cc2cc(CCC(=O)NCCCCCC(=O)NCCCC[C@H](NC(=O)N[C@@H](CCC(=O)O)C(=O)O)C(=O)O)ccc2O)CC(=O)O)c1", "target": "Glutamate carboxypeptidase 2 (FOLH1, Homo sapiens, UniProt Q04609)", "test": "ligand displacement, radioligand", "IC50 [nM]": 24.3}
{"SMILES": "CC(C)(C#Cc1ccc2[nH]c3c(c2c1)-c1nc(N)ncc1CCC3)CO", "target": "PIKFYVE", "test": "target engagement in cells, BRET", "IC50 [nM]": 2160}
{"SMILES": "COc1ccc(S(=O)(=O)ON=C2C=C(C)C(=O)C(C)=C2)cc1", "target": "Histone acetyltransferase KAT6B (Homo sapiens, UniProt Q8WYB5)", "test": "enzyme activity, inhibitor, radiometric", "IC50 [nM]": "> 100000"}
{"SMILES": "CCC(O)(C#Cc1ccc2[nH]c3c(c2c1)-c1nc(N)ncc1CCC3)CC", "target": "PIKFYVE", "test": "enzyme activity, inhibitor, ADP detection", "IC50 [nM]": 1.8}
{"SMILES": "Cc1ccc(C(C)C)cc1NC(=O)COC(=O)/C=C/c1ccc(O)cc1", "target": "CELA1", "test": "enzyme activity, inhibitor, absorbance", "IC50 [nM]": 23300}
{"SMILES": "CCCCC1CCCc2c1[nH]c(=O)c(C#N)c2-c1ccc(C)cc1 (stereo not shown)", "target": "PDE9A", "test": "enzyme activity, inhibitor, radiometric", "IC50 [nM]": 61.2}
{"SMILES": "COc1ccc(/C=C2\\SC(=S)NC2=O)c(OC)c1OC", "target": "PIK3CA", "test": "enzyme activity, inhibitor, radiometric", "IC50 [nM]": 68000}
{"SMILES": "COc1cc(O)c(CC=C(C)C)c(O)c1C(=O)/C=C/c1ccc(O)cc1", "target": "CYP1A1", "test": "enzyme activity, inhibitor, fluorescence", "conditions": "15 min, pH 7.4", "IC50 [nM]": 280}
{"SMILES": "CC1=C(C#N)[C@@H](c2ccc(C#N)cc2S(C)(=O)=O)N(C)C(=O)N1c1cccc(C(F)(F)F)c1", "target": "CELA1", "test": "enzyme activity, inhibitor", "IC50 [nM]": "> 30000"}
{"SMILES": "CCOc1ccc(/C=C2\\SC(=S)NC2=O)cc1", "target": "PIK3CA", "test": "enzyme activity, inhibitor, radiometric", "IC50 [nM]": 5400}
{"SMILES": "NC(=O)c1ccc[n+]([C@@H]2O[C@H](COP(=O)([O-])OP(=O)(O)OC[C@H]3O[C@@H](n4cnc5c(N)ncnc54)[C@H](O)[C@@H]3O)[C@@H](O)[C@H]2O)c1", "target": "Protein mono-ADP-ribosyltransferase PARP15 (PARP15, Homo sapiens, UniProt Q460N3)", "test": "enzyme activity, inhibitor", "IC50 [nM]": 637000}
{"SMILES": "Cc1ccc(C(C)C)cc1NC(=O)COC(=O)c1ccc(O)cc1", "target": "CELA1", "test": "enzyme activity, inhibitor, absorbance", "IC50 [nM]": 81900}
{"SMILES": "COc1ccc(CNc2c(CO)cnc3c(C4CC4)cc(C#N)cc23)cn1", "target": "PDE9A", "test": "enzyme activity, inhibitor", "IC50 [nM]": "> 10000"}
